Drawing on ChEMBL document CHEMBL1151442, “Genetic and phenotypic identification of fusidic acid-resistant mutants with the small-colony-variant phenotype in Staphylococcus aureus” (2007), this text covers MIC and Activity for 3 compounds.

SMILES strings stand for the structures. ≈ marks a conversion by molar mass, not a printed value.

What all share (format): functional
The subject of test [1] is Staphylococcus aureus. Description: Antibacterial activity against kanamycin-resistant and fusidic acid-susceptible Staphylococcus aureus AH296 harboring Gly664Ala mutation in fusA gene after 18 to 24 hrs by Etest strip assay. A digest of the protocol:
(§1)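 Etest MIC: a single colony was suspended in 0.9% NaCl to 0.5 McFarland and swabbed over Mueller-Hinton agar. The strip was applied and plates were incubated at 37°C for 18 to 24 h until an SCV lawn grew.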

Test [2] relates to Staphylococcus aureus. Description: Antibacterial activity against fusidic acid-resistant Staphylococcus aureus AH196 harboring Pro406Leu mutation in fusA gene after 18 to 24 hrs by Etest strip assay. Summed up: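 Mutants of lab strain 8325-4 were selected on LA with FA 2 μg/ml for 48 h at 37°C and purified on selective medium. For the MIC, one colony was suspended in 0.9% NaCl to 0.5 McFarland and swabbed onto Mueller-Hinton agar. An Etest strip was applied and plates were incubated at 37°C for 18–24 h until the lawn was evident.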

In test [3] the test system is Staphylococcus aureus. Briefly: Antibacterial activity against kanamycin-resistant Staphylococcus aureus AH380 (SCV-52) harboring -1 frameshift mutation at nucleotide 158 in rplF gene after 18 to 24 hrs by Etest strip assay. Summed up: (§2)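 SCVs of a Rifr 8325-4 derivative were selected on LA with KAN at 8, 16 or 24 μg/ml for 48 h at 37°C. They were purified at the same KAN level and screened on LA plus FA 1 μg/ml.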

The test system of test [4] is Staphylococcus aureus. Briefly: Antibacterial activity against kanamycin-resistant Staphylococcus aureus AH339 (SCV-11) harboring -1 frameshift mutation at nucleotide 144 in rplF gene after 18 to 24 hrs by Etest strip assay. Summed up: as §2
In test [5] the test system is Staphylococcus aureus. Briefly: Antibacterial activity against kanamycin-resistant Staphylococcus aureus AH337 (SCV-9) harboring -1 frameshift mutation at nucleotide 220 in rplF gene after 18 to 24 hrs by Etest strip assay. Summed up: as §2
For test [6], the system named is Staphylococcus aureus. Description: Antibacterial activity against kanamycin-resistant Staphylococcus aureus AH357 (SCV-29) harboring TAA stop codon at nucleotide 301 in rplF gene after 18 to 24 hrs by Etest strip assay. A digest of the protocol: as §2
The subject of test [7] is Staphylococcus aureus. Briefly: Antibacterial activity against kanamycin-resistant and fusidic acid-susceptible Staphylococcus aureus AH297 harboring Ser660Pro mutation in fusA gene after 18 to 24 hrs by Etest strip assay. A digest of the protocol:
as §1

Test [8] relates to Staphylococcus aureus. Briefly: Antibacterial activity against stationary-phase rifampin-resistant Staphylococcus aureus 8325-4 culture assessed as number of viable colonies at 8 ug/ ml after 48 hrs. A digest of the protocol:
(§3)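 Twenty independent stationary-phase overnight LB cultures of the Rifr 8325-4 derivative were made; 108 cells from each were spread on LA with kanamycin at 8, 16 or 24 μg/ml. Plates were incubated 48 h at 37°C so that slow-growing variants could form visible colonies, and Kanr colonies were counted.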

The subject of test [9] is Staphylococcus aureus. Description: Antibacterial activity against stationary-phase rifampin-resistant Staphylococcus aureus 8325-4 culture assessed as number of viable colonies at 16 ug/ ml after 48 hrs. A digest of the protocol:
as §3

Test [10] relates to Staphylococcus aureus. Briefly: Antibacterial activity against stationary-phase rifampin-resistant Staphylococcus aureus 8325-4 culture assessed as number of viable colonies at 24 ug/ ml after 48 hrs. Summed up: as §3

On to `CC(=O)O[C@H]1C[C@@]2(C)[C@@H](C[C@@H](O)[C@H]3[C@@]4(C)CC[C@@H](O)[C@@H](C)[C@@H]4CC[C@@]32C)/C1=C(\CCC=C(C)C)C(=O)O` [FUSIDIC ACID], for which the minimum inhibitory concentration (MIC) came out at 3 µg/mL (≈ 5.81 µM) against Staphylococcus aureus [1]; 6 µg/mL (≈ 11.6 µM) with Staphylococcus aureus [2]; 6 µg/mL with Staphylococcus aureus [3]; 6 µg/mL in the test on Staphylococcus aureus [4]; 12 µg/mL with Staphylococcus aureus [5]; 12 µg/mL (≈ 23.2 µM) in the test on Staphylococcus aureus [6]. In the test on Staphylococcus aureus [7], this compound had an MIC of 2 µg/mL (≈ 3.87 µM).

Take `CN[C@@H]1[C@H](O[C@H]2[C@H](O[C@H]3[C@H](O)[C@@H](O)[C@H](N=C(N)N)[C@@H](O)[C@@H]3N=C(N)N)O[C@@H](C)[C@]2(O)C=O)O[C@@H](CO)[C@H](O)[C@H]1O` [STREPTOMYCIN]: the MIC in the test with Staphylococcus aureus [1] is 8 µg/mL (≈ 13.8 µM); against Staphylococcus aureus [2], 8 µg/mL (≈ 13.8 µM); with Staphylococcus aureus [3], 24 µg/mL; in the test with Staphylococcus aureus [4], 128 µg/mL; in the test with Staphylococcus aureus [5] it was 256 µg/mL; against Staphylococcus aureus [6], 256 µg/mL (≈ 440 µM).

Take `NC[C@H]1O[C@H](O[C@H]2[C@H](O)[C@@H](O[C@H]3O[C@H](CO)[C@@H](O)[C@H](N)[C@H]3O)[C@H](N)C[C@@H]2N)[C@H](O)[C@@H](O)[C@@H]1O` [KANAMYCIN]: the MIC in the test on Staphylococcus aureus [1] stood at 16 µg/mL (≈ 33 µM); against Staphylococcus aureus [2] it was 3 µg/mL (≈ 6.19 µM); in the test with Staphylococcus aureus [3] it was 4 µg/mL; in the test with Staphylococcus aureus [4] it was 64 µg/mL; with Staphylococcus aureus [5], 96 µg/mL; against Staphylococcus aureus [6], 96 µg/mL (≈ 198 µM). Also, in the test on Staphylococcus aureus [7], the MIC worked out at 24 µg/mL (≈ 49.5 µM). For the same compound, the Activity in the test with Staphylococcus aureus [8] was 1000; in the test on Staphylococcus aureus [9], 200; in the test with Staphylococcus aureus [10], 30.

Broadly, the MIC is the lowest concentration found to suppress growth.
